Activity calls are given as the source filed them. How the calls were made is not given here.
Legend:
HepG2 = test: Antiproliferative activity against human HepG2 cells after 72 hrs by XTT assay; assay type: functional, cell-based; conditions: HepG2, 72 h
Escherichia coli [1] = test: Antibacterial activity against Escherichia coli CCM 3954 after 24 hrs; assay type: functional, organism-based
[2] = Cytotoxicity against human HuH7 cells infected with Hepatitis C virus subtype 1b; assay type: cell-based, Huh-7
Hepatitis C virus [3] = test: Antiviral activity against Hepatitis C virus subtype 2a infected in human HuH7 cells; assay type: functional, organism-based, Hepacivirus hominis; conditions: genotype 2a, Huh-7
[4] = Cytotoxicity against human HuH7 cells infected with Hepatitis C virus subtype 2a; assay type: cell-based, Huh-7
Candida albicans = test: Antifungal activity against Candida albicans after 48 hrs; assay type: functional, organism-based
Pseudomonas aeruginosa [5] = test: Antibacterial activity against multi-resistant Pseudomonas aeruginosa A/16575 after 24 hrs; assay type: functional, organism-based
Enterococcus faecalis = test: Antibacterial activity against Enterococcus faecalis CCM 4224 after 24 hrs; assay type: functional, organism-based
[6] = Antiproliferative activity against human HeLaS3 cells after 72 hrs by XTT assay; assay type: functional, cell-based; conditions: HeLa S3, 72 h
In short: (§1)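 Antiproliferative test on HL-60 promyelocytic leukemia and HeLa S3 cervical carcinoma cells growing in liquid suspension.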

K562 [7] = test: Cytostatic activity against human K562 cells after 72 hrs by MTT assay; assay type: functional, cell-based; conditions: K562, 72 h
In short: (§2)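 IC50 is the concentration that cuts cell growth by 50%, read by quantitative metabolic MTT staining after a 3-day treatment. The resistant sublines were made by raising the concentration of the cytotoxic drug step by step. CEM-DNR-bulk (daunorubicin-selected) stably overexpresses mrp-1. K562-TAX (paclitaxel-selected) expresses only mdr-1. HCT116p53−/− carries null p53 alleles. BJ and MRC-5 are nonmalignant fibroblasts.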

HCT-116 [8] = test: Cytostatic activity against human HCT116 cells after 72 hrs by MTT assay; assay type: functional, cell-based; conditions: HCT-116, 72 h; in short: as §2
Candida tropicalis = test: Antifungal activity against Candida tropicalis after 48 hrs; assay type: functional, organism-based
HL-60 = test: Antiproliferative activity against human HL60 cells after 72 hrs by XTT assay; assay type: functional, cell-based; conditions: HL-60, 72 h; in short: as §1
Pichia kudriavzevii = test: Antifungal activity against Candida crusei after 48 hrs; assay type: functional, organism-based
K562 [9] = test: Cytostatic activity against paclitaxel-resistant human K562 cells after 72 hrs by MTT assay; assay type: functional, cell-based; conditions: K562, 72 h; in short: as §2
HCT-116 [10] = test: Cytostatic activity against p53-deficient human HCT116 cells after 72 hrs by MTT assay; assay type: functional, cell-based; conditions: HCT-116, 72 h; in short: as §2
Staphylococcus aureus [11] = test: Antibacterial activity against methicillin-resistant Staphylococcus aureus MRSA 4591 after 24 hrs; assay type: functional, organism-based
Pseudomonas aeruginosa [12] = test: Antibacterial activity against Pseudomonas aeruginosa CCM 3955 after 24 hrs; assay type: functional, organism-based
Hepatitis C virus [13] = test: Antiviral activity against Hepatitis C virus subtype 1b infected in human HuH7 cells; assay type: functional, organism-based, Hepacivirus hominis; conditions: genotype 1b, Huh-7
Candida parapsilosis = test: Antifungal activity against Candida parapsilosis after 48 hrs; assay type: functional, organism-based
A549 = test: Cytostatic activity against human A549 cells after 72 hrs by MTT assay; assay type: functional, cell-based; conditions: A549, 72 h; in short: as §2
Escherichia coli [14] = test: Antibacterial activity against multi-resistant Escherichia coli C/16702 after 24 hrs; assay type: functional, organism-based
BJ = test: Cytostatic activity against human BJ cells after 72 hrs by MTT assay; assay type: ADME, cell-based; in short: as §2
CCRF-CEM = test: Cytostatic activity against human CCRF-CEM cells after 72 hrs by MTT assay; assay type: functional, cell-based; in short: as §2
MRC5 = test: Cytostatic activity against human MRC5 cells after 72 hrs by MTT assay; assay type: ADME, cell-based; conditions: MRC5, 72 h; in short: as §2
Staphylococcus aureus [15] = test: Antibacterial activity against Staphylococcus aureus CCM 3953 after 24 hrs; assay type: functional, organism-based
[16] = Cytostatic activity against human CEM-DNR-bulk cells after 72 hrs by MTT assay; assay type: functional, cell-based; in short: as §2
[17] = tested on: Staphylococcus haemolyticus; test: Antibacterial activity against methicillin-resistant Staphylococcus haemolyticus A/16568 after 24 hrs; assay type: functional, organism-based

Row | Compound | IC50 (HepG2) [µM] | Activity (Escherichia coli [1]) | CC50 [2] [µM] | EC50 (Hepatitis C virus [3]) [µM] | CC50 [4] [µM] | Activity (Candida albicans) | Activity (Pseudomonas aeruginosa [5]) | Activity (Enterococcus faecalis) | IC50 [6] [µM] | IC50 (K562 [7]) [µM] | IC50 (HCT-116 [8]) [µM] | Activity (Candida tropicalis) | IC50 (HL-60) [µM] | Activity (Pichia kudriavzevii) | IC50 (K562 [9]) [µM] | IC50 (HCT-116 [10]) [µM] | Activity (Staphylococcus aureus [11]) | Activity (Pseudomonas aeruginosa [12]) | EC50 (Hepatitis C virus [13]) [µM] | Activity (Candida parapsilosis) | also measured
1 | COc1ncnc2c1ccn2[C@@H]1O[C@H](CO)[C@@H](O)[C@H]1O | > 20 | inactive | > 44 | > 44 | > 44 | inactive | inactive | inactive | > 20 | > 20 | > 20 | inactive | > 20 | inactive | > 20 | > 20 | inactive | inactive | > 44 | inactive | IC50 (A549): > 20 µM; Activity (Escherichia coli [14]): inactive; IC50 (BJ): > 100 µM; IC50 (CCRF-CEM): > 20 µM; IC50 (MRC5): > 100 µM; Activity (Staphylococcus aureus [15]): inactive; IC50 [16]: > 20 µM; Activity [17]: inactive
2 | O=c1[nH]cnc2c1c(-c1ccccc1)cn2[C@@H]1O[C@H](CO)[C@@H](O)[C@H]1O | > 20 | inactive | > 44 | > 44 | > 44 | inactive | inactive | inactive | > 20 | > 20 | > 100 | inactive | > 20 | inactive | > 20 | > 20 | inactive | inactive | > 44 | inactive | IC50 (A549): > 100 µM; Activity (Escherichia coli [14]): inactive; IC50 (BJ): > 100 µM; IC50 (CCRF-CEM): > 100 µM; IC50 (MRC5): > 100 µM; Activity (Staphylococcus aureus [15]): inactive; IC50 [16]: > 20 µM; Activity [17]: inactive
3 | Cc1ncnc2c1ccn2[C@@H]1O[C@H](CO)[C@@H](O)[C@H]1O | 0.06 | inactive | 0.23 | 0.02 | 0.12 | inactive | inactive | inactive | 0.02 | 0.01 | 0.03 | inactive | 0.02 | inactive | 0.05 | 0.06 | inactive | inactive | 0.02 | inactive | IC50 (A549): 0.03 µM; Activity (Escherichia coli [14]): inactive; IC50 (BJ): 0.07 µM; IC50 (CCRF-CEM): 0.01 µM; IC50 (MRC5): 0.09 µM; Activity (Staphylococcus aureus [15]): inactive; IC50 [16]: 0.05 µM; Activity [17]: inactive
4 | CSc1ncnc2c1c(-c1ccccc1)cn2[C@@H]1O[C@H](CO)[C@@H](O)[C@H]1O | > 20 | inactive | > 44 | > 44 | > 44 | inactive | inactive | inactive | > 20 | > 20 | > 20 | inactive | > 20 | inactive | > 20 | > 20 | inactive | inactive | 23.3 | inactive | IC50 (A549): > 20 µM; Activity (Escherichia coli [14]): inactive; IC50 (BJ): > 100 µM; IC50 (CCRF-CEM): > 20 µM; IC50 (MRC5): > 100 µM; Activity (Staphylococcus aureus [15]): inactive; IC50 [16]: > 20 µM; Activity [17]: inactive
5 | O=c1[nH]cnc2c1c(-c1ccco1)cn2[C@@H]1O[C@H](CO)[C@@H](O)[C@H]1O | > 15 | inactive | > 44 | > 44 | > 44 | inactive | inactive | inactive | 5.78 | 15.5 | 18.3 | inactive | 2.2 | inactive | 17.8 | > 20 | inactive | inactive | > 44 | inactive | IC50 (A549): > 20 µM; Activity (Escherichia coli [14]): inactive; IC50 (BJ): > 100 µM; IC50 (CCRF-CEM): > 20 µM; IC50 (MRC5): > 100 µM; Activity (Staphylococcus aureus [15]): inactive; IC50 [16]: > 20 µM; Activity [17]: inactive
6 | CNc1ncnc2c1c(I)cn2[C@@H]1O[C@H](CO)[C@@H](O)[C@H]1O | > 20 | inactive | > 44 | > 44 | > 44 | inactive | inactive | inactive | > 20 | > 100 | > 100 | inactive | > 20 | inactive | > 20 | > 100 | inactive | inactive | > 44 | inactive | IC50 (A549): > 100 µM; Activity (Escherichia coli [14]): inactive; IC50 (BJ): > 100 µM; IC50 (CCRF-CEM): > 100 µM; IC50 (MRC5): > 100 µM; Activity (Staphylococcus aureus [15]): inactive; IC50 [16]: > 20 µM; Activity [17]: inactive

— ChEMBL document CHEMBL3124843, “Synthesis, cytostatic, antimicrobial, and anti-HCV activity of 6-substituted 7-(het)aryl-7-deazapurine ribonucleosides” (J Med Chem, 2014)
